Test results published in ChEMBL document CHEMBL4513216, “Probing the Open Global Health Chemical Diversity Library for Multistage-Active Starting Points for Next-Generation Antimalarials” (ACS Infect Dis, 2020).

Assay: Toxicity liver stage against HepG2, at 10uM
Format: cell-based
Set-up: test concentration 10 uM, cell line HepG2-A16-CD81EGFP
Settings: human, HepG2-A16-CD81EGFP cells; read-out: INHIBITION
How it was run: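 Uninfected HepG2-A16-CD81EGFP cells, 3 × 10^3 per well, 1536-well, plated on prespotted compound at 10 μM final, parasite-free screening media added to match infected plates; puromycin 10 μM positive, DMSO 0.5% negative; run in parallel with 48 h PbLuc assay at 37 °C, 5% CO2; viability by CellTiter-Glo luminescence, normalized to controls.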

| Compound | cytotoxicity at 10 µM [%] |
| --- | --- |
| CC(C)CS(=O)(=O)N1C[C@@H]2C[C@H](C(=O)NCc3ccccc3)[C@H](C1)O2 | 8.24 |
| CCc1nnc2n1CCN(C(=O)c1ccc3c(c1)NC(=O)CO3)C2 | 1.24 |
| O=C(CN1CCOC(Cn2cncn2)C1)NC(C1CC1)C1CC1 (centres undefined) | -49.5 |
| CCCc1n[nH]c(C2CN(C(=O)CCn3ccccc3=O)CCO2)n1 (centres undefined) | -0.438 |
| COc1ccc(OC)c(CN(C(=O)c2ccc(C)[nH]c2=O)C2CC2)c1 | -1.59 |
| O=S(=O)(c1ccccc1)N1CC[C@]2(C[C@@H](OCC3CC3)CO2)C1 | -81.3 |
| Cc1ccccc1OCC1CCCN(C(=O)CNC(=O)N(C)C)C1 (centres undefined) | -4.46 |
| CC(C)Oc1ccc(CN2CCCC(N3CCCC3)C2)cc1CO (centres undefined) | 0.271 |
| CC(C)c1nccc(CN(C)Cc2cccc(-n3cccn3)c2)n1 | -2.44 |
| CC1CCCCN1C(=O)COCc1nc(-c2ccncc2)no1 (centres undefined) | 1.79 |
| CCOC(=O)CC(c1cccc(OC)c1OC)c1c(C)[nH][nH]c1=O (centres undefined) | 0.0535 |
| O=C(c1nnn(-c2ccc(C(F)(F)F)cc2)n1)N1CC(O)C1 | -4.63 |
| COC(=O)CCn1ccc(=O)c2ccc(OC)cc21 | 17.1 |
| Cc1occc1CNC(=O)C1(C)CCCN(C(=O)c2ccccc2)C1 (centres undefined) | -7.01 |
| Cc1noc(C)c1-c1cncc(C2CCCN2Cc2ncc[nH]2)n1 (centres undefined) | -8.89 |
| CCOc1ccccc1CNC(=O)c1cnn(CC)c1C(F)(F)F | 3.67 |
| CN(C)S(=O)(=O)c1csc(C(=O)N2CCSCC2)c1 | -51.6 |
| Cc1ncc2c(c1CNC(=O)C1(C)CCCCO1)CCNC2 (centres undefined) | -27.9 |
| COc1cccc(C(=O)N2C[C@@H](c3ccccc3)[C@@H]3NCCCC[C@@H]32)c1 | -14.1 |
| CSc1ccc(C(=O)N2CC(=O)N(CC(C)(C)C)CC(O)C2)cc1 (centres undefined) | 8.6 |
| Cc1nc(COCC2CN(C(=O)N(C)C)Cc3nccn3C2)cs1 (centres undefined) | 4.48 |
| CCCN1CC(C(=O)Nc2ccccn2)CC1=O (centres undefined) | -16.4 |

| Compound | cytotoxicity at 10 µM [%] |
| --- | --- |
| Cc1cc(-c2ccccc2Cl)nc(N)n1 | -0.268 |
| CCn1c(CC2CCN(C(=O)c3cc(C(C)C)n[nH]3)CC2)n[nH]c1=O | -44.4 |
| CCN1C(=O)C[C@@H]2[C@@H]1CCN2S(=O)(=O)c1ccccc1 | 2.55 |
| COc1nc2c(cc1C(=O)N(C)Cc1n[nH]c3c1CCCC3)CCC2 | -1.89 |
| COC(=O)c1cccn1C1CCN(S(=O)(=O)c2ccccc2)CC1 | -11.1 |
| COc1ccc(NC(=O)c2nc(C)sc2C)cn1 | -2.52 |
| CN(C)CCN1CCC2(CC1)CN(c1cccnc1)C(=O)CO2 | 1.7 |
| CCOC(C)c1noc(CN2CCN(Cc3cccc(F)c3)CC2)n1 (centres undefined) | 7.66 |
| CCc1ccc(C2COCCN2C(=O)Nc2cccc(C(C)=O)c2)o1 (centres undefined) | -7.13 |
| Cc1nc(-c2ccccc2)sc1CSC(C)C(N)=O (centres undefined) | -6.55 |
| Cc1nc2n(n1)CC(NCc1nc(C)c(C)o1)CC2 (centres undefined) | -0.925 |
| CC(NC(=O)CCCn1cnc2ccccc2c1=O)c1ncn[nH]1 (centres undefined) | -4.31 |
| Cn1ncc2c1C(COCC1CC1)CN(C(=O)c1ccoc1)C2 (centres undefined) | -2.18 |
| C1CC(CN2C[C@@H]3C[C@@H](c4nnc(C5CC5)o4)O[C@@H]3C2)CCO1 | 6.58 |
| Cc1cc(C)n(C2CCCN(C(=O)Cc3cccc(F)c3)C2)n1 (centres undefined) | -8.09 |
| CC(C)(C)OC(=O)N1CCCCC1C(=O)NCc1cc[nH]n1 (centres undefined) | 1.41 |
| CN(C)S(=O)(=O)N1CCC[C@]2(C[C@@H](Oc3ccccn3)CO2)C1 | -2.31 |
| CC(C)n1cnnc1C1CCCN(S(=O)(=O)CCCF)C1 (centres undefined) | 7.39 |
| CNc1cc(C)nc(N2C[C@H](C3CC3)[C@@H](N)C2)n1 | -4.7 |
| CNc1cc2c(nn1)CCN(C(=O)c1cc(F)cc(F)c1)C2 | -5.97 |
| Cc1ccc(C(=O)N2CCC3(CCCCC3)C2)c(=O)[nH]1 | -2.47 |
| CCOCC1CCN(C(=O)C(c2c(F)cccc2F)N(C)C)CC1 (centres undefined) | -3.12 |

| Compound | cytotoxicity at 10 µM [%] |
| --- | --- |
| CS(=O)(=O)CCn1ccc(NC(=O)Cc2c[nH]c3ccccc23)n1 | 2 |
| CCNC(=O)N1CCc2ccc(NC(=O)NCC3CC3)cc21 | 3.53 |
| Cc1noc(C)c1CN1CCN(Cc2nccn2C)CC1 | -4.93 |
| CC(C)(C)NC(=O)C[C@@H]1CCNC[C@@H]1Cc1cc(C(C)(C)C)on1 | 4.37 |
| COc1ccc(S(=O)(=O)Nc2cccnc2-n2cncn2)cc1C | -6.87 |
| COCCC(=O)NCCc1nc2cc(-c3ccc(OC)cc3)ncn2n1 | 10.5 |
| CCN1CCN(CCCNC(=O)c2cc3ccc(C)cc3nc2C)CC1 | 5.33 |
| CCC(C)NC(=O)c1ccc(CNC(=O)CCC(C)C)cc1 (centres undefined) | 2.27 |
| CC(=O)NCCCNC(=O)N1CCN(c2cc(F)ccc2F)CC1 | -5.14 |
| N#Cc1cn(CCCN2CCc3ccccc3C2)c(=O)[nH]c1=O | 2.72 |
| Cc1cccc(N(CC(=O)c2ccccc2)C2=NCCCCC2)c1 | 14.5 |
| O=C1OCCN1CCNCC1(O)CCCN(CCC2CCCCC2)C1=O (centres undefined) | -0.615 |
| Cc1cnc(C(=O)N2C[C@H]3CCCC(OCc4cccnc4)[C@H]3C2)cn1 (some centres undefined) | 3.51 |
| Cc1cc(C(=O)O)ccc1NS(=O)(=O)c1c(C)nn(C(C)C)c1C | 5.31 |
| O=C1NC2(CCN(C(=O)Cc3ccsc3)CC2)CC1c1ccncc1 (centres undefined) | 5.06 |
| CC(C)Oc1cccc(C(=O)C2CCCN(C(=O)c3cncs3)C2)c1 (centres undefined) | 3.19 |
| c1cnnc(N2CCC(c3nnc(Cn4ccnc4)n3C3CC3)CC2)c1 | 6.71 |
| Cc1cnn(C2CCCN(C(=O)c3ccc(-n4ccnc4)cc3)C2)c1 (centres undefined) | -1.14 |
| Cc1ccsc1C(=O)N1CCCN(Cc2cscn2)CC1 | -12.4 |
| CC(C)C(C)NC(=O)Nc1cccc2c1CCN(S(C)(=O)=O)C2 (centres undefined) | -11.3 |
| O=C(O)[C@@H]1CN(C(=O)c2ccc(F)c(F)c2)C[C@H]1c1cccc(F)c1 | -113 |
| COc1ccc2c(c1)CCCN(C(=O)NCC1CCCO1)C2 (centres undefined) | 1.06 |

| Compound | cytotoxicity at 10 µM [%] |
| --- | --- |
| O=C(c1csc(Br)c1)N1CCCC(n2ccnc2)C1 (centres undefined) | 3.51 |
| O=C1NC[C@H]2CN(C3CCOCC3)CCN12 | -1.95 |
| Cc1nnc2n1CCN(Cc1nc3c(F)cccc3[nH]1)C2 | -2.3 |
| CC(C)CNC(=O)CN1CCCC(c2ccc(C(=O)O)cc2)C1 (centres undefined) | -6.49 |
| COCCc1noc(CN2CCN(CC(O)c3ccccc3)CC2)n1 (centres undefined) | 2.67 |
| NCCSc1nccc(-c2cnc(C3CC3)nc2-c2ccco2)n1 | -7.19 |
| CCCNC(=O)C1CCN(CC(O)c2ccccc2)CC1 (centres undefined) | -2.21 |
| CCn1c(Cn2cncn2)nnc1C1CCN(C2CCNCC2)CC1 | -0.0807 |
| O=C(Cc1ccccn1)N1CCN(C(=O)CC2CCCC2)CC1 | -10.5 |
| CN(C)c1cncc(C2CCN(CC(N)=O)CC2)n1 | 3.07 |
| CCNc1ncc(C)c(-c2cnn(C)c2)n1 | -3.73 |
| Cc1csc(N2CCCN(C(=O)c3cccs3)CC2)n1 | -8.08 |
| Cc1cnn(CCNCc2nc(CNC(=O)c3ccccc3)no2)c1 | -5.92 |
| CCN(c1ccsc1C(=O)N1CCSCC1)S(=O)(=O)c1ccc(Cl)cc1 | 14.5 |
| Cc1ccc2c(c1)CCC21CCN(CCO)CC1 | -0.675 |
| Cc1nc(C2(NCC(=O)NC(=O)Nc3ccccc3)CCCCC2)no1 | 30.4 |
| CCN(CC)C(=O)c1nc2c(s1)CCN(Cc1cccc(OC)c1)CC2 | 2.77 |
| NC(=O)C1CCN(c2nc3nccc(-c4ccccn4)c3c(=O)[nH]2)CC1 | -9.24 |
| CC(C)N1CCCC(Cc2nccnc2Cl)CC1 (centres undefined) | -3.97 |
| CC1(C)CN(C(=O)c2cnc(-c3ccccn3)nc2)CC[C@]1(C)O | -2.52 |
| CC(Cn1cccn1)NCc1nc(-c2ccccn2)no1 (centres undefined) | -5.17 |
| O=C1NCC2(CCC(C(=O)N3CCC(O)CC3)CC2)Oc2ccccc21 (centres undefined) | -21.7 |

| Compound | cytotoxicity at 10 µM [%] |
| --- | --- |
| Cc1ccc(C(CNCc2cnn(C(C)C)c2)N2CCOCC2)s1 (centres undefined) | -21.3 |
| O=C(COc1ccccc1)N1CCCC1c1ccc[nH]1 (centres undefined) | -0.575 |
| CN(C)c1ccccc1C(=O)N1C[C@@H](CN2CCCCC2)[C@@H](CO)C1 | -12.1 |
| O=C(Cn1nc(-c2ccc(F)cc2)oc1=O)NCc1ccncc1 | -9.21 |
| Cc1cc(C(=O)N2C[C@@H]3CN(S(C)(=O)=O)CCO[C@@H]3C2)c(C)o1 | -3.49 |
| CN1CCN(c2nc(-c3cnn(C)c3)cs2)CC1 | -0.186 |
| CN(Cc1ccc(Cl)c(F)c1)C(=O)CCc1ccncc1 | 3.31 |
| Cc1cccc(SC2CCN(C(=O)CCCn3cnnn3)CC2)c1 | 0.647 |
| CN(C)C1Cc2ccccc2N(S(=O)(=O)c2ccccc2C#N)C1 (centres undefined) | 0.71 |
| O=C(N[C@@H]1CN(c2ncccn2)[C@@H]2CCCO[C@@H]21)c1cscn1 | -142 |
| COc1cc(C)ccc1OCc1nc(C(=O)N2CCCNC(=O)C2)co1 | -44.5 |
| CC(C)[C@@H]1CN(C(=O)c2ccsc2)C[C@H]1C(=O)O | 12.8 |
| CCc1nnc(CNC(=O)c2cc3c(nc2OC)CCC3)s1 | 0.156 |
| CNS(=O)(=O)c1ccc(CN2CCN3CCNC(=O)C3C2)cc1 (centres undefined) | -6.22 |
| Cc1nc(NC(=O)NC2CC(=O)N(C)C2)nn1C (centres undefined) | -12.2 |
| COc1ccc(CNCC2(COc3cccnc3)C[C@@H](O)[C@@H](O)C2)cc1 (some centres undefined) | -57 |
| COc1ccccc1CN(Cc1cccc(C)c1)C(=O)[C@@H](N)CC(=O)O | -47.7 |
| O=c1c2sccc2nc2n1CCN(Cc1ccccc1C(F)(F)F)CC2 | -9.31 |
| O=C(c1cc(=O)n(-c2ccccc2)[nH]1)N1CCOCC(O)C1 (centres undefined) | -0.205 |
| Cc1nnc2n1CCN(Cc1csc(CC(=O)N(C)C)n1)C2 | -7.08 |
| CCC(=O)N1CCCC(c2cc(Nc3ncccn3)nc(C)n2)C1 (centres undefined) | -3.48 |
